Assays:
Format in all cases: functional, cell-based
MCF7 = experiment: Antiproliferative activity against human MCF7 cells after 72 hrs by sulforhodamine B assay; conditions: MCF7, 72 h
Summary of the method: (§1)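 Cells grown in RPMI-1640 with 2 mM L-glutamine, 25 mM HEPES, 10% FBS, streptomycin and penicillin; seeded at 4000–12 000 cells per well and exposed to compounds for 72 h. Fixed in 10% trichloroacetic acid, stained with 0.04% SRB, bound dye dissolved in 10 mM Tris base, absorbance read at 515 nm. IC50 from at least three independent experiments run in duplicate.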

A549 = experiment: Antiproliferative activity against human A549 cells after 72 hrs by sulforhodamine B assay; conditions: A549, 72 h; summary of the method: as §1
KB = experiment: Antiproliferative activity against human KB cells after 72 hrs by sulforhodamine B assay; summary of the method: as §1
[1] = Antiproliferative activity against human KBVIN cells after 72 hrs by sulforhodamine B assay; summary of the method: as §1
MDA-MB-231 = experiment: Antiproliferative activity against human MDA-MB-231 cells after 72 hrs by sulforhodamine B assay; conditions: MDA-MB-231, 72 h; summary of the method: as §1

| Structure (SMILES) | IC50 (MCF7) [µM] | IC50 (A549) [µM] | IC50 (KB) [µM] | IC50 (MDA-MB-231) [µM] | IC50 [1] [µM] |
| --- | --- | --- | --- | --- | --- |
| CC[C@]1(O)C[C@@H]2CN(CCc3c([nH]c4ccccc34)[C@@](C(=O)OC)(c3cc4c(cc3OC)N(C)[C@H]3[C@@](O)(C(=O)OC)[C@H](OC(C)=O)[C@]5(CC)C=CCN6CC[C@]43[C@@H]65)C2)C1 [VINBLASTINE] | 0.0073 | 0.023 | 0.0044 | 0.032 | 2.48 |
| C/C=C1/CN(C)[C@H]2Cc3c([nH]c4ccccc34)[C@H](c3cc4c5c([nH]c4cc3OC)[C@]3(C(=O)OC)C[C@@H]4C[C@H](CC)[C@@H]3N(CC5)[C@@H]4CC(C)=O)C[C@H]1[C@]2(CO)C(=O)OC | 6.1 | 5.6 | 5 | 4.8 | 5.1 |
| CC[C@H]1C[C@@H]2C[C@@]3(C(=O)OC)c4[nH]c5c([C@@H]6C[C@H]7[C@@]8(C(=O)OC)CO[C@H](N(C)[C@H]8Cc8c6[nH]c6ccccc86)[C@@]76O[C@H]6C)c(OC)ccc5c4CCN([C@@H]2CC(C)=O)[C@@H]13 | > 10 | 8.6 | 7.4 | 7.7 | 6.6 |
| CC[C@H]1C[C@@H]2C[C@@]3(C(=O)OC)c4[nH]c5c([C@@H]6C[C@H]7[C@@]8(C(=O)OC)CO[C@H](N(C)[C@H]8Cc8c6[nH]c6ccccc86)[C@]76O[C@@H]6C)c(OC)ccc5c4CCN([C@@H]2CC(C)=O)[C@@H]13 | > 10 | > 10 | > 10 | > 10 | > 10 |
| C/C=C1/CN2COC[C@]3(C(=O)OC)[C@@H]1C[C@@H](c1c(OC)ccc4c5c([nH]c14)[C@]1(C(=O)OC)C[C@H]4C[C@H](CC)[C@@H]1N(CC5)[C@@H]4CO)c1[nH]c4ccccc4c1C[C@H]23 | 6 | 4.7 | 4.8 | 5.1 | 4.9 |
| C/C=C1/CN(C)[C@H]2Cc3c([nH]c4ccccc34)[C@H](c3cc4[nH]c5c(c4cc3OC)CCN3C[C@H]4C[C@H](CC)[C@H]3[C@H]5C4)C[C@H]1[C@@H]2C(=O)OC | 4.7 | 4.3 | 4.8 | 4.5 | 4.4 |
| C/C=C1/CN2COC[C@@]3(C(=O)OC)[C@@H]1C[C@@H](c1cc4c5c([nH]c4cc1OC)[C@]1(C(=O)OC)C[C@@H]4C[C@H](CC)[C@@H]1N(CC5)C4)c1[nH]c4ccccc4c1C[C@H]23 | 4.8 | 4.3 | 4.3 | 4.5 | 4.4 |
| CC(=O)O[C@H]1C(=O)[C@@]2(C)[C@H]([C@H](OC(=O)c3ccccc3)[C@]3(O)C[C@H](OC(=O)[C@H](O)[C@@H](NC(=O)c4ccccc4)c4ccccc4)C(C)=C1C3(C)C)[C@]1(OC(C)=O)CO[C@@H]1C[C@@H]2O [PACLITAXEL] | 0.0088 | 0.0045 | 0.0036 | 0.007 | 2.36 |
| CC[C@H]1C[C@H]2CN3CC[C@@]4(O)C(=Nc5cc(OC)c([C@@H]6C[C@H]7[C@@]8(C(=O)OC)CO[C@H](N(C)[C@H]8Cc8c6[nH]c6ccccc86)[C@@]76O[C@H]6C)cc54)[C@](C(=O)OC)(C2)[C@H]13 | 4.6 | 4.3 | 4.7 | 4.5 | 4.8 |
| C/C=C1/CN2COC[C@]3(C(=O)OC)[C@@H]1C[C@@H](c1c(OC)ccc4c1N=C1[C@]5(C(=O)OC)C[C@H]6C[C@H](CC)[C@@H]5N(CC[C@]14O)C6)c1[nH]c4ccccc4c1C[C@H]23 | 6.5 | 4.9 | 4.5 | 8.2 | 4.7 |
| C/C=C1/CN(C)[C@H]2Cc3c([nH]c4ccccc34)[C@H](c3cc4c5c([nH]c4cc3OC)[C@]3(C(=O)OC)C[C@@H]4C[C@H](CC)[C@@H]3N(CC5)[C@@H]4CC(C)=O)C[C@H]1[C@@]2(CO)C(=O)OC | 4.4 | 4.4 | 4.6 | 3.2 | 4.4 |
| CC[C@H]1C[C@@H]2C[C@@]3(C(=O)OC)c4[nH]c5c([C@@H]6C[C@H]7[C@@]8(C(=O)OC)CO[C@H](N(C)[C@H]8Cc8c6[nH]c6ccccc86)[C@@]76O[C@H]6C)c(OC)ccc5c4CCN(C2=O)[C@@H]13 | 8.3 | 5.9 | 5.7 | 8.2 | 5.8 |

More lines, main results first:

| IC50 (MCF7) [µM] | IC50 (A549) [µM] | IC50 (KB) [µM] | IC50 (MDA-MB-231) [µM] | Structure (SMILES) | IC50 [1] [µM] |
| --- | --- | --- | --- | --- | --- |
| 4.9 | 4.3 | 4.5 | 4.5 | C/C=C1/CN(C)[C@H]2Cc3c([nH]c4ccccc34)[C@H](c3c(OC)ccc4c5c([nH]c34)[C@]3(C(=O)OC)C[C@H]4C[C@H](CC)[C@@H]3N(CC5)[C@@H]4CO)C[C@H]1[C@]2(CO)C(=O)OC | 4.9 |
| > 10 | 9.8 | 6.7 | 5.2 | C/C=C1/CN(C)[C@H]2Cc3c([nH]c4ccccc34)[C@H](c3ccc4[nH]c5c(c4c3)CCN3C[C@@H]4C[C@H](CC)[C@H]3[C@@]5(C(=O)OC)C4)C[C@H]1[C@]2(CO)C(=O)OC | 8.3 |
| 3 | 3.1 | 2.7 | 2.8 | C/C=C1/CN(C)[C@H]2Cc3c([nH]c4ccccc34)[C@H](c3cc4c(cc3OC)N=C3[C@]5(C(=O)OC)C[C@H]6C[C@H](CC)[C@@H]5N(CC[C@@]34O)C6)C[C@H]1[C@]2(CO)C(=O)OC | 2.6 |
| 5.6 | 4.4 | 5 | 5.2 | C/C=C1/CN(C)[C@H]2Cc3c([nH]c4ccccc34)C(c3c(OC)ccc4c5c([nH]c34)[C@]3(C(=O)OC)C[C@@H]4C[C@H](CC)[C@@H]3N(CC5)C4)C[C@H]1[C@@H]2C(=O)OC (stereo not given in full) | 4.1 |
| 4.8 | 3.5 | 4.3 | 4.8 | C/C=C1/CN(C)[C@H]2Cc3c([nH]c4ccccc34)[C@H](c3c(OC)ccc4c5c([nH]c34)[C@]3(C(=O)OC)C[C@@H]4C[C@H](CC)[C@@H]3N(CC5)C4)C[C@H]1[C@@]2(CO)C(=O)OC | 4.7 |
| 5.6 | 5.3 | 4.8 | 4.8 | C/C=C1/CN(C)[C@H]2Cc3c([nH]c4ccccc34)[C@H](c3c(OC)ccc4c5c([nH]c34)[C@]3(C(=O)OC)C[C@H]4C[C@H](CC)[C@@H]3N3C[C@@H]5O[C@H]43)C[C@H]1[C@]2(CO)C(=O)OC | 4.7 |
| 5.3 | 4.5 | 4.2 | 4.8 | C/C=C1/CN(C)[C@H]2Cc3c([nH]c4ccccc34)[C@H](c3c(OC)ccc4c5c([nH]c34)[C@]3(C(=O)OC)C[C@H]4C[C@H](CC)[C@@H]3N(CC5)C4)C[C@H]1[C@]2(CO)C(=O)OC | 4.1 |
